# Reference: ChEMBL document CHEMBL1147759, “Substituted indanylacetic acids as PPAR-alpha-gamma activators” (Bioorg Med Chem Lett, 2006)
# pEC50: −log10 of the molar value.
# Legend:
# [1] = target: T1, Peroxisome proliferator-activated receptor alpha (Homo sapiens, UniProt Q07869); assay: Activity against PPAR alpha in human by FRET assay
# T1 sequence (Q07869 whole entry): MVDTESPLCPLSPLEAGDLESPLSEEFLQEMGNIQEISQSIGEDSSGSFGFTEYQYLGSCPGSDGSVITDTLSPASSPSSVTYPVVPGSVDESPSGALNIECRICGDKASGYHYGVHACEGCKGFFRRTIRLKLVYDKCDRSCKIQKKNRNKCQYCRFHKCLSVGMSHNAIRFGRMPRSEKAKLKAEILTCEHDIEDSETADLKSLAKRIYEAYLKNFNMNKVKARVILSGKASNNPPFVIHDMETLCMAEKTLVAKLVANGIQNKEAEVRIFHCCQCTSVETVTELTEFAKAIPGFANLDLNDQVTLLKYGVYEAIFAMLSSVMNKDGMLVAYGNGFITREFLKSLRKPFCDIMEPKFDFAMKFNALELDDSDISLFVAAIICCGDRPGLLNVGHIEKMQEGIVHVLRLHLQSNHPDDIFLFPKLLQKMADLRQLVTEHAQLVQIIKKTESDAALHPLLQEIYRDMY
# How it was run: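 Human PPAR-α ligand-binding domain (GST-tagged), incubated with compound, europium-labelled anti-GST antibody, biotinylated CREB-binding protein co-activator and streptavidin-APC. Time-resolved FRET read with excitation at 340 nm and emission at 615 and 640 nm. EC50 taken as the mean of at least three experiments.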
# [2] = target: T2, Peroxisome proliferator-activated receptor gamma (Homo sapiens, UniProt P37231); assay: Activity against PPAR gamma in human by FRET assay
# T2 sequence (P37231 whole entry): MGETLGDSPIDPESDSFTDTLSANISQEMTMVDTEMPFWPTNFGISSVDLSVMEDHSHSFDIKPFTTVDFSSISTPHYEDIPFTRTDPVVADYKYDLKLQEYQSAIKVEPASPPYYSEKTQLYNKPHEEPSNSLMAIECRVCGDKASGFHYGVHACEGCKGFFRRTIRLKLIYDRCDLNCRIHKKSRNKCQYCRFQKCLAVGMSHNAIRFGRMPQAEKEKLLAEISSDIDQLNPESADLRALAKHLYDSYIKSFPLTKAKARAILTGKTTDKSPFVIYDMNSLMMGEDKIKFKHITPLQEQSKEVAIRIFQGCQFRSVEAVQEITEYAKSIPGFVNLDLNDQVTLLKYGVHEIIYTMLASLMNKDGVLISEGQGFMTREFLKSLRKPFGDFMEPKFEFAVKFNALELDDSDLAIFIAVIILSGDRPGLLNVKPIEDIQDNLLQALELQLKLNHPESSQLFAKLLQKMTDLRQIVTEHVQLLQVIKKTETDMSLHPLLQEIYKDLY
Compound,pEC50 [1],pEC50 [2]
CCC(C(=O)O)C1CCc2cc(OCCc3coc(-c4ccccc4)n3)ccc21 (stereo unspecified),6.42,6.51
CCC(C(=O)O)C1CCc2cc(OCCNC(=O)Nc3ccc(C)cc3)ccc21 (stereo unspecified),< 5.00,< 5.00
CCC(C(=O)O)C1CCc2cc(OCCc3nc(-c4ccccc4)oc3C)c(-c3ccc(Cl)cc3)cc21 (stereo unspecified),7.35,6.77
CCCCc1ccc(-c2nc(CCOc3ccc4c(c3)CCC4C(CC)C(=O)O)c(C)o2)cc1 (stereo unspecified),7.09,7.80
CCC(C(=O)O)C1CCc2cc(OCCc3nc(-c4ccc(-c5ccccc5)cc4)oc3C)ccc21 (stereo unspecified),5.48,7.37
CCC(C(=O)O)C1CCc2cc(OCCc3nc(-c4ccccc4)oc3C)c(Cl)cc21 (stereo unspecified),6.90,6.53
CCCC(C(=O)O)C1CCc2cc(OCCc3nc(-c4ccccc4)oc3C)ccc21 (stereo unspecified),5.41,7.28
CC[C@H](C(=O)O)[C@@H]1CCc2cc(OCCc3nc(-c4ccccc4)oc3C)ccc21,7.21,8.22
CCC(C(=O)O)C1CCc2cc(OCCc3nc(-c4ccccc4)oc3-c3ccccc3)ccc21 (stereo unspecified),< 5.00,6.21
CCC(C(=O)O)C1CCc2cc(OCCc3nc(-c4ccc5c(c4)OCC5)oc3C)ccc21 (stereo unspecified),7.19,8.22
CCC(C(=O)O)C1CCc2cc(OCCc3nc(-c4ccc(F)cc4)oc3C)ccc21 (stereo in doubt),7.43,6.81
Cc1oc(-c2ccccc2)nc1CCOc1ccc2c(c1)CCC2C(C(=O)O)c1ccccc1 (stereo unspecified),5.14,5.02
CC[C@@H](C(=O)O)[C@H]1CCc2cc(OCCc3nc(-c4ccc(F)cc4)oc3C)ccc21,6.06,< 5.00
CCC(C(=O)O)C1CCc2cc(OCc3cc(-c4ccccc4)on3)ccc21 (stereo unspecified),6.17,< 5.00
CCC(C(=O)O)C1CCc2cc(OCCc3nc(-c4ccc(Cl)c(Cl)c4)oc3C)ccc21 (stereo in doubt; 66),7.04,7.03
CCC(C(=O)O)C1CCc2cc(OCCc3nc(-c4ccccc4)oc3C)ccc21 (stereo unspecified),6.85,7.38
Cc1oc(-c2ccccc2)nc1CCOc1ccc2c(c1)CCC2C(CC(F)(F)F)C(=O)O (stereo unspecified),5.24,6.75
CCC(C(=O)O)C1CCc2cc(OCCc3nc(COc4ccc(Cl)cc4)oc3C)ccc21 (stereo unspecified),7.28,6.98
CCc1oc(-c2ccccc2)nc1CCOc1ccc2c(c1)CCC2C(CC)C(=O)O (stereo unspecified),6.45,7.34
CCC(C(=O)O)C1CCc2cc(OCCc3nc(-c4ccc(F)c(C)c4)oc3C)ccc21 (stereo unspecified),7.12,7.11
CCC(C(=O)O)C1CCc2cc(OCCc3nc(-c4ccccc4)oc3C)c(Br)cc21 (stereo unspecified),6.74,< 5.00
CCC(C(=O)O)C1CCc2cc(OCCNC(=O)c3ccccc3)ccc21 (stereo unspecified),< 5.00,< 5.00
CCC(C(=O)O)C1CCc2cc(OCCc3nc(-c4ccc5ccccc5c4)oc3C)ccc21 (stereo unspecified),6.98,7.80
CCC(C(=O)O)C1CCc2cc(OCCc3nc(-c4cc(C)on4)oc3C)ccc21 (stereo unspecified),6.08,6.12
CCC(C(=O)O)C1CCc2cc(OCCc3nc(Cc4ccccc4)oc3C)ccc21 (stereo unspecified),6.14,6.48
CCC(C(=O)O)C1CCc2cc(OCCc3c(C)noc3C)ccc21 (stereo unspecified),< 5.00,< 5.00
Cc1oc(-c2ccccc2)nc1CCOc1ccc2c(c1)CCC2C(C(=O)O)C1CC1 (stereo unspecified),6.10,6.80
CCC(C(=O)O)C1CCc2cc(OCCc3nc(-c4ccccc4C)oc3C)ccc21 (stereo unspecified),6.20,6.82
